Laboratory results from paper PMC5598146 (Toxicology Reports, 2015).
“Also recorded” adds a separate entry of the source.

How the values were obtained:
Sprague-Dawley rats [1] = assay: 28-Day dose-range finding toxicity study; assay type: in vivo, rat; details: 28 days
[2] = Toxicokinetics in the 90-day dietary study; assay type: in vivo, Sprague-Dawley rats; details: for AUC(0-t): Sprague-Dawley [Crl:CD(SD)], rat, in vivo, po, AUC(0-24)
[3] = tested on: bred female Crl:CD(SD) rats; assay: Dose range-finding developmental toxicity study; assay type: in vivo, rat; details: 125, 250, 500, 1000 mg/kg/day oral gavage, gestation Days 6-20
[4] = In vitro oxidative metabolism, rat liver microsomes; assay type: in vitro ADME
Procedure, shortened: (§1)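 Pooled mixed-gender liver microsomes (human or Sprague-Dawley rat) were incubated with test compound plus NADPH for 60 min at 37 °C, then quenched with acetonitrile. Controls: time-zero and 60-min incubations without NADPH, plus testosterone incubations to confirm microsomal activity. Metabolites were sought by LC/MS full-scan analysis with UV detection at 214, 240 and 254 nm.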

[5] = Pharmacokinetics and oral bioavailability in rats; assay type: in vivo, Sprague-Dawley rats; details: for half-life / bioavailability / clearance / Tmax: rat, plasma
[6] = tested on: S. typhimurium strains TA98 and TA100; assay: Abbreviated Ames; assay type: cell-based; details: plate incorporation, up to 5000 μg/plate, ±S9
Procedure, shortened: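 Salmonella TA98 and TA100 plate-incorporation assay per OECD 471, run with and without rat liver S9. Test compound and its decarboxylated impurity were tested at concentrations up to and including 5000 µg/plate, with vehicle and positive controls. Revertant colony counts were compared with vehicle control, and bacterial toxicity was recorded.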

[7] = Relative oral bioavailability of sodium, phosphate and hemisulfate salts in rats; assay type: in vivo, Sprague-Dawley rats
Procedure, shortened: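 Male Sprague-Dawley rats, 4/group, received a single 30 mg/kg oral gavage dose in 1% methylcellulose of either parent acid or its sodium, phosphate or sulfate salt. Jugular-catheter blood was drawn at about 15 and 30 min and at 1, 2, 4, 8 and 24 h. Plasma parent was measured by LC/MS/MS with an internal standard. Relative AUClast and Cmax were corrected for molecular-weight differences.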

[8] = Excretion in urine and feces of rats; assay type: in vivo, Sprague-Dawley rats; details: 10 mg/kg oral
Swiss albino (CD-1) mice = assay: In vivo mouse micronucleus assay; details: 500-2000 mg/kg bw oral, male mice
Sprague-Dawley rats [9] = assay: 90-Day subchronic toxicity study; assay type: in vivo, rat; details: 90 days
Procedure, shortened: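 Male and female Crl:CD(SD) rats, 20/sex/group, fed 0 (basal diet), 30, 60 or 100 mg/kg/day in the diet for 90 days. […] End-points: functional observation battery, motor activity, body weight gain, food consumption, hematology, clinical chemistry, urinalysis, organ weights, necropsy, and histopathology of at least 53 tissues (control and high dose only).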

[10] = In vitro oxidative metabolism, human liver microsomes; assay type: in vitro ADME
Procedure, shortened: as §1

[11] = Dietary exposure estimate; details: 100 mg/kg bw/day vs 2400 μg/day
[12] = tested on: human peripheral blood lymphocytes (HPBL); assay: In vitro chromosome aberration test; assay type: cell-based; details: 125-500 ug/mL, 3 h ±S9, 20 h -S9
Procedure, shortened: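 Human peripheral blood lymphocytes were exposed to the sodium salt of the test compound (0–500 µg/mL) per OECD 473, with solvent and positive controls (mitomycin C −S9, cyclophosphamide +S9). Exposures: 3 h and 20 h without S9, and 3 h with S9 from phenobarbital/5,6-benzoflavone-induced male Sprague-Dawley rat liver. Structural and numerical aberrations were scored at 125, 250 and 500 µg/mL for each condition.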

[13] = tested on: S. typhimurium strains TA98, TA100, TA1535, TA1537 and E. coli strain WP2 uvrA; assay: Bacterial reverse mutation test; assay type: cell-based, Escherichia coli; details: 51-5000 ug/plate, plate incorporation and pre-incubation, ±S9
[14] = food ad-mix, male and female rats, highest dose tested
[15] = male, Sprague-Dawley, rat, plasma, po, 30 mg/kg

Cc1nc2cccc(OCC(C)(C)C(=O)NC(C)C)c2c(N)c1C(=O)O [S9632, 4-amino-5-(3-(isopropylamino)-2,2-dimethyl-3-oxopropoxy)-2-methylquinoline-3-carboxylic acid]
Findings (Sprague-Dawley rats [1]; 10, 30, 100 mg/kg/day food ad-mix): No test-article related findings | NOEL (Sprague-Dawley rats [1]; [14]): 100 mg/kg/day | AUC(0-t) ([2]; both, 30 mg/kg/day, food ad-mix 30 mg/kg/day, Day 90, Combined): 341 ng·h/mL | AUC(0-t) ([2]; both, 100 mg/kg/day, food ad-mix 100 mg/kg/day, Day 7, Combined): 1040 ng·h/mL | AUC(0-t) ([2]; both, 100 mg/kg/day, food ad-mix 100 mg/kg/day, Day 90, Combined): 1200 ng·h/mL | AUC(0-t) ([2]; female, 30 mg/kg/day, food ad-mix 30 mg/kg/day, Day 90, Female): 389 ng·h/mL | AUC(0-t) ([2]; female, 100 mg/kg/day, food ad-mix 100 mg/kg/day, Day 90, Female): 1400 ng·h/mL | AUC0-24/dose ([2]; food ad-mix 30 mg/kg/day, Day 7, Combined): 5.92 ng·h/mL/mg/kg | AUC0-24/dose ([2]; food ad-mix 30 mg/kg/day, Day 7, Female): 3.5 ng·h/mL/mg/kg | AUC0-24/dose ([2]; food ad-mix 30 mg/kg/day, Day 7, Male): 8.34 ng·h/mL/mg/kg | AUC0-24/dose ([2]; food ad-mix 30 mg/kg/day, Day 90, Combined): 11.4 ng·h/mL/mg/kg | AUC0-24/dose ([2]; food ad-mix 30 mg/kg/day, Day 90, Female): 13.0 ng·h/mL/mg/kg | AUC0-24/dose ([2]; food ad-mix 30 mg/kg/day, Day 90, Male): 9.75 ng·h/mL/mg/kg | AUC0-24/dose ([2]; food ad-mix 60 mg/kg/day, Day 7, Combined): 6.61 ng·h/mL/mg/kg | AUC0-24/dose ([2]; food ad-mix 60 mg/kg/day, Day 7, Female): 9.43 ng·h/mL/mg/kg | AUC0-24/dose ([2]; food ad-mix 60 mg/kg/day, Day 7, Male): 3.79 ng·h/mL/mg/kg | AUC0-24/dose ([2]; food ad-mix 60 mg/kg/day, Day 90, Combined): 13.3 ng·h/mL/mg/kg | AUC0-24/dose ([2]; food ad-mix 60 mg/kg/day, Day 90, Female): 9.14 ng·h/mL/mg/kg | AUC0-24/dose ([2]; food ad-mix 60 mg/kg/day, Day 90, Male): 17.5 ng·h/mL/mg/kg | AUC0-24/dose ([2]; food ad-mix 100 mg/kg/day, Day 7, Combined): 10.4 ng·h/mL/mg/kg | AUC0-24/dose ([2]; food ad-mix 100 mg/kg/day, Day 7, Female): 11.7 ng·h/mL/mg/kg | AUC0-24/dose ([2]; food ad-mix 100 mg/kg/day, Day 7, Male): 9.15 ng·h/mL/mg/kg | AUC0-24/dose ([2]; food ad-mix 100 mg/kg/day, Day 90, Combined): 12.0 ng·h/mL/mg/kg | AUC0-24/dose ([2]; food ad-mix 100 mg/kg/day, Day 90, Female): 14.0 ng·h/mL/mg/kg | AUC0-24/dose ([2]; food ad-mix 100 mg/kg/day, Day 90, Male): 10.0 ng·h/mL/mg/kg | AUC(0-t) ([2]; male, 30 mg/kg/day, food ad-mix 30 mg/kg/day, Day 90, Male): 293 ng·h/mL | AUC(0-t) ([2]; male, 100 mg/kg/day, food ad-mix 100 mg/kg/day, Day 90, Male): 1000 ng·h/mL | Findings [3]: No maternal toxicity or effects on intrauterine growth and survival up to 1000 mg/kg/day | Metabolism (Phase I biotransformations) ([4]; 10 µM, 60 min, 37 °C, NADPH): not metabolized; also recorded: No Phase I biotransformations | Level above which no metabolism was observed ([4]; 60 min incubation): ≤ 0.1 % of the parent drug | half-life ([5]; both, Sprague-Dawley [Crl:CD(SD)], iv, 1 mg/kg, apparent plasma half-life (t1/2), range, iv, male and female): 11.4 to 16.2 min | half-life ([5]; both, Sprague-Dawley [Crl:CD(SD)], po, plasma elimination half-life (t1/2), range, oral administration): 42.6 to 83.4 min | half-life ([5]; both, Sprague-Dawley, iv, 1 mg/kg, t1/2, intravenous): < 16.2 min | bioavailability ([5]; both, Sprague-Dawley, po): 0.53 to 1.19% | half-life ([5]; both, Sprague-Dawley, po, t1/2, oral administration): < 83.4 min | bioavailability ([5]; female, Sprague-Dawley [Crl:CD(SD)], po, 100 mg/kg): 0.83% | clearance ([5]; female, Sprague-Dawley, iv, 1 mg/kg): 42.5 mL/min/kg | Tmax ([5]; female, Sprague-Dawley, iv, 1 mg/kg, iv 1.0 mg/kg, Day 1, F): 1.8 min | half-life ([5]; female, Sprague-Dawley, iv, 1 mg/kg, t1/2, iv 1.0 mg/kg, Day 1, F): 16.2 min | bioavailability ([5]; female, Sprague-Dawley, po, 10 mg/kg): 1.19% | bioavailability ([5]; female, Sprague-Dawley, po, 30 mg/kg): 0.77% | AUC0-last/dose ([5]; iv 1.0 mg/kg, Day 1, F): 411.9 ng·h/mL/mg/kg | AUC0-last/dose ([5]; iv 1.0 mg/kg, Day 1, M): 330.6 ng·h/mL/mg/kg | Mean plasma clearance as % of hepatic blood flow ([5]; iv, females): 77.3% | Mean plasma clearance as % of hepatic blood flow ([5]; iv, males): 93.6% | clearance ([5]; male, Sprague-Dawley, iv, 1 mg/kg): 51.5 mL/min/kg | Tmax ([5]; male, Sprague-Dawley, iv, 1 mg/kg, iv 1.0 mg/kg, Day 1, M): 1.8 min | half-life ([5]; male, Sprague-Dawley, iv, 1 mg/kg, t1/2, iv 1.0 mg/kg, Day 1, M): 11.4 min | bioavailability ([5]; male, Sprague-Dawley, po, 10 mg/kg): 0.54% | bioavailability ([5]; male, Sprague-Dawley, po, 30 mg/kg): 0.92% | bioavailability ([5]; male, Sprague-Dawley, po, 100 mg/kg): 0.53% | AUC0-last/dose ([5]; oral gavage 10 mg/kg, Day 1, F): 4.92 ng·h/mL/mg/kg | AUC0-last/dose ([5]; oral gavage 10 mg/kg, Day 1, M): 1.79 ng·h/mL/mg/kg | AUC0-last/dose ([5]; oral gavage 10 mg/kg, Day 7, F): 5.89 ng·h/mL/mg/kg | AUC0-last/dose ([5]; oral gavage 10 mg/kg, Day 7, M): 4.81 ng·h/mL/mg/kg | AUC0-last/dose ([5]; oral gavage 30 mg/kg, Day 1, F): 3.17 ng·h/mL/mg/kg | AUC0-last/dose ([5]; oral gavage 30 mg/kg, Day 1, M): 3.03 ng·h/mL/mg/kg | AUC0-last/dose ([5]; oral gavage 30 mg/kg, Day 7, F): 3.56 ng·h/mL/mg/kg | AUC0-last/dose ([5]; oral gavage 30 mg/kg, Day 7, M): 2.87 ng·h/mL/mg/kg | AUC0-last/dose ([5]; oral gavage 100 mg/kg, Day 1, F): 3.41 ng·h/mL/mg/kg | AUC0-last/dose ([5]; oral gavage 100 mg/kg, Day 1, M): 1.76 ng·h/mL/mg/kg | AUC0-last/dose ([5]; oral gavage 100 mg/kg, Day 7, F): 2.79 ng·h/mL/mg/kg | AUC0-last/dose ([5]; oral gavage 100 mg/kg, Day 7, M): 1.85 ng·h/mL/mg/kg | Accumulation in plasma ([5]; repeated oral dosing for 7 consecutive days): No significant accumulation | Mutagenicity, result [6]: not mutagenic | AUC(0-t) [7, 15]: 59.6 ± 26.1 ng·h/mL | Cmax [7, 15]: 38.7 ± 24.5 ng/mL | %Cmax Relative to S9632 ([7]; single oral 30 mg/kg, male rats, corrected for molecular weight): 100.0% | Oxidative metabolites (M + 16) in fecal samples [8]: not detectable | Oxidative metabolites (M + 16) in urine [8]: trace amounts | Micronucleus formation (in vivo), result (Swiss albino (CD-1) mice): did not induce micronuclei; also recorded: Negative | Findings (Sprague-Dawley rats [9]; 30, 60, 100 mg/kg/day food ad-mix): No test-article related findings | NOEL (Sprague-Dawley rats [9]; [14]): 100 mg/kg/day | Metabolism (Phase I biotransformations) ([10]; 10 µM, 60 min, 37 °C, NADPH): not metabolized; also recorded: No Phase I biotransformations | Level above which no metabolism was observed ([10]; 60 min incubation): ≤ 0.1 % of the parent drug | NOAEL (90-day) relative to estimated dietary exposure [11]: 2500 times | Chromosome aberration (in vitro), result [12]: Negative | Reverse mutation (in vitro), result [13]: Negative
